ChEMBL document CHEMBL4350999, “Enhanced tumor retention of NTSR1-targeted agents by employing a hydrophilic cysteine cathepsin inhibitor” (Eur J Med Chem, 2019)

Tests used:
[1] = Drug uptake in kidney of SCID mouse xenografted with human HT-29 cells using 177Lu labelled compound at 0.37 MBq/mouse, iv co-treated with D-lysine at 40 mg/kg measured at 24 hrs by gamma counter analysis; type: ADME, organism-based; details: in vivo
In short: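 Female SCID mice bore s.c. HT-29 xenografts (5 × 10^6 cells in Matrigel, about 80 mm3). D-lysine 40 mg/kg was co-injected i.v. with 10 μCi (0.37 MBq) of purified 177Lu-conjugate. Tissues were harvested at 24 h, weighed and gamma-counted, reported as %ID/g; mean ± SD, n = 5.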

[2] = Drug uptake in small intestine of SCID mouse xenografted with human HT-29 cells pretreated for 1 hr with colchicine at 1 mg/kg, ip followed by 177Lu labelled compound at 0.37 MBq/mouse, iv measured at 24 hrs by gamma counter analysis; type: ADME, organism-based; details: in vivo
In short: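 HT-29 flank xenografts in female SCID mice (5 × 10^6 cells in Matrigel, about 80 mm3). Colchicine 1 mg/kg was given i.p. before a tail-vein injection of 10 μCi (0.37 MBq) of purified 177Lu-conjugate. Tissues were taken at 24 h, weighed and gamma-counted as %ID/g; mean ± SD, n = 5.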

Drug uptake [1]: 34 % ID/g
Drug uptake [2]: 2.2 % ID/g
SMILES: Cc1cc(O)cc(C)c1C[C@H](NC(=O)[C@@H]1CCCN1C(=O)[C@H](CCCNC(=N)N)NC(=O)[C@H](CCCNC(=N)N)N(C)C(=O)[C@@H]1CCCN1C(=O)[C@H](CCCCN)NC(=O)[C@@H](CO)NC(=O)[C@@H](CO)NC(=O)[C@@H](CO)NC(=O)[C@H](Cc1cn(CCNC(=O)[C@H](CCCNC(=N)N)NC(=O)[C@H](CC(C)C)NC(=O)C2OC2C(=O)O)nn1)NC(=O)CN1CCN(CC(=O)O)CCN(CC(=O)O)CCN(CC(=O)O)CC1)C(=O)N[C@H](C(=O)N[C@@H](CC(C)C)C(=O)O)C(C)(C)C (some centres not stated)
